Data set [1] has as its system Mus musculus. Description: Acute toxicity in ICR mouse assessed as mortality at 640 mg/kg, oral gavage after 4 to 14 days. The class given is organism-based. The note with it: in vivo. The gist of the method: (§1)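 ICR mice of both sexes, 7 weeks old, held under SPF conditions. Each got one gavage dose (800, 640, 512, 409.6 or 327.8 mg/kg) or vehicle, n = 8 per group. Deaths were recorded at 1 h, 4 h, 3 d and 4–14 d. Behaviour, water and food intake, body weight and activity were followed to day 14. LD50 given with 95% confidence limits.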

Data set [2] can be described thus: Acute toxicity in ICR mouse assessed as survival at 327.8 mg/kg, oral gavage on day 14. The class given is organism-based. The note with it: in vivo. The gist of the method:
as §1

Data set [3] relates to Mus musculus. Description: Acute toxicity in ICR mouse assessed as mortality at 409.6 mg/kg, oral gavage after 4 to 14 days. Particulars: in vivo. The class given is organism-based. The gist of the method:
as §1

Data set [4] has as its system DU-145. The data set can be described thus: Induction of cell cycle arrest in human DU145 cells assessed as cells accumulation at G0/G1 phase at 0.08 uM after 24 hrs by propidium iodide staining-based flow cytometry (reference value: 54%). The data set is classed as functional.
Data set [5] deals with Mus musculus. Description: Acute toxicity in ICR mouse assessed as mortality at 800 mg/kg, oral gavage after 4 to 14 days. The data set is classed as organism-based. Particulars: in vivo. The gist of the method:
as §1

Data set [6] deals with Mus musculus. Description: Acute toxicity in ICR mouse assessed as mortality at 327.8 mg/kg, oral gavage after 4 hrs. The class given is organism-based. Particulars: in vivo. The gist of the method:
as §1

Data set [7] relates to Mus musculus. The data set can be described thus: Acute toxicity in ICR mouse assessed as mortality at 409.6 mg/kg, oral gavage after 1 hr. The data set is classed as organism-based. Particulars: in vivo. The gist of the method:
as §1

Data set [8] has as its system Mus musculus. Description: Acute toxicity in ICR mouse assessed as mortality at 512 mg/kg, oral gavage after 4 to 14 days. The class given is organism-based. The note with it: in vivo. The gist of the method:
as §1

Data set [9] relates to Mus musculus. The data set can be described thus: Acute toxicity in ICR mouse assessed as mortality at 512 mg/kg, oral gavage after 4 hrs. The data set is classed as organism-based. Particulars: in vivo. The gist of the method:
as §1

The nature of data set [10]: Acute toxicity in ICR mouse assessed as survival at 640 mg/kg, oral gavage on day 14. The class given is organism-based. The note with it: in vivo. The gist of the method:
as §1

Data set [11] is described as follows: Reduction in phosphorylated Akt protein expression in human DU145 cells at 0.08 to 0.32 uM after 24 hrs by Western blot analysis. The note with it: DU-145. The class given is functional, cell-based. The gist of the method: (§2)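 DU-145 cells (5 × 10^5/well) in 10% FCS Ham's F-12K overnight, treated in duplicate with compound or vehicle 24 h; lysed (Tris pH 8, EGTA, NaCl, NP-40, Triton X-100), protein by BCA. Blots blocked in 5% milk, probed for AKT, p-AKT Ser473, mTOR, p-mTOR Ser2448, Bax, Bcl-2, β-actin; ECL detection, densitometry relative to control; three separate experiments.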

Data set [12] concerns DU-145. The data set can be described thus: Antiproliferative activity against human DU145 cells at 2 uM after 72 hrs by CCK8 assay. The data set is classed as functional. Particulars: DU-145, 72 h. The gist of the method: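 DU-145 screening at single concentration 2 μM for 72 h, proliferation by CCK-8 (cells 5 × 10^3/well in 10% FCS DMEM). Percent inhibition vs untreated, background-corrected; mean ± SD from three independent experiments.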

Data set [13] has as its system Mus musculus. Description: Acute toxicity in ICR mouse assessed as mortality at 327.8 mg/kg, oral gavage after 1 hr. Particulars: in vivo. The class given is organism-based. The gist of the method:
as §1

In data set [14] the test system is DU-145. Description: Antiproliferative activity against human DU145 cells after 72 hrs by CCK8 assay. The data set is classed as functional, cell-based. The note with it: DU-145, 72 h. The gist of the method: (§3)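 CCK-8 assay: DU-145, H460, Bxpc-3, BEL-7404 and nontumor WPMY-1 cells seeded at 5 × 10^3 cells/well in 10% FCS DMEM overnight, then exposed in triplicate to 0.041−10 μM for 72 h. CCK-8 added for final 30 min, absorbance 450 nm; inhibition relative to medium-only controls after background subtraction; IC50 as concentration giving 50% inhibition.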

A short description of data set [15]: Acute toxicity oral gavage treated in ICR mouse assessed as mortality measured up to 14 days. The data set is classed as organism-based. The note with it: in vivo. The gist of the method: as §1
The next data set addresses T1, Cytochrome P450 1A2 (Homo sapiens, UniProt P05177).
T1 sequence (P05177 whole entry): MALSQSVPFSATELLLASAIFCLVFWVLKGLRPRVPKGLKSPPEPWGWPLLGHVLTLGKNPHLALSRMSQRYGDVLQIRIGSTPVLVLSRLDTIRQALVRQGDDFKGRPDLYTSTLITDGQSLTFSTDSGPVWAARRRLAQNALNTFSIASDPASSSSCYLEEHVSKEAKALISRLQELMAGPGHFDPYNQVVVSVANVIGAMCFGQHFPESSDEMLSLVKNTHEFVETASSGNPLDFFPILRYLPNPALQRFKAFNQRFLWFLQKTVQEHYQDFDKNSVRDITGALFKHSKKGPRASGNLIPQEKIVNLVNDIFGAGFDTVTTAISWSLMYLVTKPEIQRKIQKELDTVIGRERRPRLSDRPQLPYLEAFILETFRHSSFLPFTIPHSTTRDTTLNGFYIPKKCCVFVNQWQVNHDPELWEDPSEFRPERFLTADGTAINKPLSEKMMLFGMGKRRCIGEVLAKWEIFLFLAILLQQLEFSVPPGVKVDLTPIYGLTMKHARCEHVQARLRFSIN
Description: Inhibition of CYP1A2 in human liver microsomes after 1 hr by LC-MS/MS analysis.

A short description of data set [16]: Antiproliferative activity against human Bel7404 cells after 72 hrs by CCK8 assay. The class given is functional, cell-based. Particulars: BEL-7404, 72 h. The gist of the method: as §3
In data set [17] the test system is DU-145. Description: Induction of apoptosis in human DU145 cells assessed as chromatin condensation and fragmentation at 0.08 to 0.32 uM after 24 hrs by Hoechst staining-based fluorescence microscopy. The class given is functional, cell-based. The gist of the method:
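DU-145 cells exposed 24 h to compound or vehicle (0.1% DMSO), fixed in methanol 30 min, stained with 1 mg/mL Hoechst 33258, and scored under fluorescence microscope for chromatin condensation and nuclear fragmentation; three separate experiments.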

The nature of data set [18]: Antiproliferative activity against human H460 cells after 72 hrs by CCK8 assay. The class given is functional, cell-based. Particulars: NCI-H460, 72 h. The gist of the method: as §3
Data set [19] is described as follows: Apparent permeability across apical to basolateral side in human Caco2 cells at 0.5 uM measured after 30 mins by LC-MS/MS analysis. The note with it: Caco-2. The class given is ADME, cell-based. The gist of the method: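 Caco2 monolayers (passages 20−40) grown 21 days at 37 °C, 5% CO2; integrity checked by TEER. Test drug 0.5 μM applied in triplicate, apical pH 6.8, basolateral pH 7.4, 37 °C for 30 min, A→B and B→A. Donor and receiver sampled, concentration by LC−MS/MS; Papp calculated; efflux ratio = Papp B→A / Papp A→B.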

Data set [20] is described as follows: Acute toxicity in ICR mouse assessed as survival at 512 mg/kg, oral gavage on day 14. The data set is classed as organism-based. The note with it: in vivo. The gist of the method:
as §1

For data set [21], the target named is Serine/threonine-protein kinase mTOR (Homo sapiens) (UniProt P42345). Description: Reduction in phosphorylated mTOR protein expression in human DU145 cells at 0.08 to 0.32 uM after 24 hrs by Western blot analysis. The class given is functional, cell-based. The note with it: DU-145. The gist of the method: as §2
Data set [22] shares this target. Description: Effect on mTOR protein expression in human DU145 cells at 0.08 to 0.32 uM after 24 hrs by Western blot analysis. The data set is classed as functional, cell-based. Particulars: DU-145. The gist of the method: as §2
Data set [23] in a line: Half life in human liver microsomes by LC-MS/MS analysis. The class given is ADME. The gist of the method:
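Human liver microsomes at 0.2 mg/mL protein in 100 mM potassium phosphate−MgCl2 buffer pH 7.4, compound 5 μM with NADPH system at 37 °C; stopped with acetonitrile at 0, 5, 10, 15, 30, 60 min. After centrifugation, remaining compound quantified by LC−MS/MS to derive t1/2; mean ± SD.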

Activity calls are given as the source filed them. No cut-off for these calls is given here. A value given as a limit tells only on which side of the number the result lay.

On to `CC1(C)CC[C@]23CC[C@@]4(C)[C@]5(C)CC[C@H]6C(C)(C)C(=O)C(C#N)=C[C@]6(C)C5=CC(=O)[C@@]4([C@@H]2C1)N(C1CCCCC1)C3=O`, for which the Activity result in the data set with Mus musculus [1] is reported as “Non-toxic”; in the data set on Mus musculus [3], “Non-toxic”; with DU-145 [4] it was 56%; in the data set on Mus musculus [5], “Non-toxic”; in the data set on Mus musculus [6], “Non-toxic”; with Mus musculus [7], “Non-toxic”. Moreover, the Activity result in the data set on Mus musculus [8], in the data set with Mus musculus [9] and in the data set on Mus musculus [13] was “Non-toxic” each time. Moreover, the survival at 14 day in data set [2] is 100%; in data set [10] it was 25%; in [20], 63%. In addition, the inhibition entry in data set [11] and in data set [21] was “Active” each time. This compound yielded an inhibition at 2 µM with DU-145 [12] of 75%. Moreover, the half-inhibitory concentration (IC50) is 390 nM with DU-145 [14], more than 100000 nM against Cytochrome P450 1A2, 460 nM in data set [16] and 380 nM in [18]. The LD50 at 336 h in [15] is 541 mg/kg. Moreover, the result in the data set with DU-145 [17] was Active. For the same compound, in data set [19], the Papp A→B at 0.5 h, 0.5 µM came out at 0.045 ×10⁻⁶ cm/s. Also, the result in data set [22] was inactive. The same compound yielded a half-life in data set [23] of 39 min.

The values above are taken from ChEMBL document CHEMBL3580660, “Synthesis and Biological Evaluation of Novel Olean-28,13β-lactams as Potential Antiprostate Cancer Agents” (J Med Chem, 2015).
